According to ChEMBL document CHEMBL1255544, “Synthesis and evaluation of novel chloropyrrole molecules designed by molecular hybridization of common pharmacophores as potential antimicrobial agents” (2010):
Converted amounts (≈) assume the structure as drawn. The source made the active and inactive calls. No cut-off for these calls is given here.

Key:
Candida albicans [1] = experiment: Antimicrobial activity against Candida albicans after 48 hrs by broth dilution method; format: functional
Summary of the method: (§1)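 MIC by broth dilution: the lowest concentration (highest dilution) that arrested bacterial or fungal growth. Strains were E. coli ATCC-25922, S. aureus ATCC-25923, P. aeruginosa ATCC-27853 and C. albicans.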

Pseudomonas aeruginosa [2] = experiment: Antimicrobial activity against Pseudomonas aeruginosa ATCC 27853 after 24 hrs by disk diffusion method; format: functional
Summary of the method: (§2)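 Zone of inhibition by disc diffusion against E. coli ATCC-25922, S. aureus ATCC-25923, P. aeruginosa ATCC-27853 and recultured Klebsiella pneumoniae.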

Pseudomonas aeruginosa [3] = experiment: Antimicrobial activity against Pseudomonas aeruginosa ATCC 27853 after 24 hrs by broth dilution method; format: functional; conditions: ATCC 27853, 24 h; summary of the method: as §1
Staphylococcus aureus [4] = experiment: Antimicrobial activity against Staphylococcus aureus ATCC 25923 after 24 hrs by disk diffusion method; format: functional; summary of the method: as §2
Escherichia coli [5] = experiment: Antimicrobial activity against Escherichia coli ATCC […] after 24 hrs by broth dilution method; format: functional; summary of the method: as §1
Escherichia coli [6] = experiment: Antimicrobial activity against Escherichia coli ATCC […] after 24 hrs by disk diffusion method; format: functional; summary of the method: as §2
Staphylococcus aureus [7] = experiment: Antimicrobial activity against Staphylococcus aureus ATCC 25923 after 24 hrs by broth dilution method; format: functional; conditions: ATCC 25923, 24 h; summary of the method: as §1
Candida albicans [8] = experiment: Antimicrobial activity against Candida albicans after 48 hrs by agar dilution method; format: functional
Summary of the method: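 Candida albicans tested by agar dilution, with compounds in DMSO.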

Klebsiella pneumoniae [9] = experiment: Antimicrobial activity against Klebsiella pneumoniae at 100 ug/ml after 24 hrs by broth dilution method; format: functional, organism-based
Klebsiella pneumoniae [10] = experiment: Antimicrobial activity against Klebsiella pneumoniae after 24 hrs by disk diffusion method; format: functional; summary of the method: as §2

| SMILES | MIC (Candida albicans [1]) | diameter of the inhibition zone (DIZ) (Pseudomonas aeruginosa [2]) | MIC (Pseudomonas aeruginosa [3]) | diameter of the inhibition zone (DIZ) (Staphylococcus aureus [4]) | MIC (Escherichia coli [5]) | diameter of the inhibition zone (DIZ) (Escherichia coli [6]) | MIC (Staphylococcus aureus [7]) | diameter of the inhibition zone (DIZ) (Candida albicans [8]) | Activity (Klebsiella pneumoniae [9]) | diameter of the inhibition zone (DIZ) (Klebsiella pneumoniae [10]) |
| --- | --- | --- | --- | --- | --- | --- | --- | --- | --- | --- |
| COc1ccc(/C=C/C(=O)c2cc(Cl)c[nH]2)cc1OC | 50 µg/mL (≈ 171 µM) | 14 mm | 100 µg/mL (≈ 343 µM) | 13 mm | 12.5 µg/mL (≈ 42.8 µM) | 16 mm | 12.5 µg/mL (≈ 42.8 µM) | 12 mm | inactive |  |
| COc1ccc(/C=C/C(=O)c2cc(Cl)c[nH]2)cc1 | 50 µg/mL (≈ 191 µM) | 15 mm | 25 µg/mL (≈ 95.5 µM) | 18 mm | 12.5 µg/mL (≈ 47.8 µM) | 16 mm | 12.5 µg/mL (≈ 47.8 µM) | 12 mm | inactive |  |
| COc1ccc(/C=N/NC(=O)c2cc(Cl)c(Cl)[nH]2)cc1OC | 12.5 µg/mL (≈ 36.5 µM) | 18 mm | 12.5 µg/mL (≈ 36.5 µM) | 25 mm | 3.12 µg/mL (≈ 9.13 µM) | 20 mm | 1.56 µg/mL (≈ 4.56 µM) | 24 mm |  | 17 mm |
| COc1ccc(/C=C/C(=O)c2cc(Cl)c(Cl)[nH]2)cc1 | 50 µg/mL (≈ 169 µM) | 17 mm | 100 µg/mL (≈ 338 µM) | 20 mm | 12.5 µg/mL (≈ 42.2 µM) | 13 mm | 12.5 µg/mL (≈ 42.2 µM) | 12 mm |  | 18 mm |
| COc1ccc(/C=N/NC(=O)c2cc(Cl)c[nH]2)cc1OC | 25 µg/mL (≈ 81.2 µM) | 16 mm | 100 µg/mL (≈ 325 µM) | 20 mm | 12.5 µg/mL (≈ 40.6 µM) | 12 mm | 12.5 µg/mL (≈ 40.6 µM) | 20 mm | inactive |  |
| COc1ccc(OC)c(/C=N/NC(=O)c2cc(Cl)c[nH]2)c1 | 25 µg/mL (≈ 81.2 µM) | 15 mm | 100 µg/mL (≈ 325 µM) | 20 mm | 12.5 µg/mL (≈ 40.6 µM) | 15 mm | 6.25 µg/mL (≈ 20.3 µM) | 13 mm | inactive |  |
| CN(C)c1ccc(/C=N/NC(=O)c2cc(Cl)c[nH]2)cc1 | 25 µg/mL (≈ 86 µM) | 14 mm | 100 µg/mL (≈ 344 µM) | 10 mm | 12.5 µg/mL (≈ 43 µM) | 17 mm | 12.5 µg/mL (≈ 43 µM) | 18 mm | inactive |  |
| O=C(N/N=C/c1ccco1)c1cc(Cl)c[nH]1 | 25 µg/mL (≈ 105 µM) | 15 mm | 100 µg/mL (≈ 421 µM) | 24 mm | 25 µg/mL (≈ 105 µM) | 23 mm | 25 µg/mL (≈ 105 µM) | 21 mm | inactive |  |
| COc1ccc(/C=N/NC(=O)c2cc(Cl)c[nH]2)cc1 | 25 µg/mL (≈ 90 µM) | 14 mm | 100 µg/mL (≈ 360 µM) | 18 mm | 12.5 µg/mL (≈ 45 µM) | 10 mm | 12.5 µg/mL (≈ 45 µM) | 15 mm | inactive |  |
| COc1ccc(OC)c(/C=C/C(=O)c2cc(Cl)c(Cl)[nH]2)c1 | 50 µg/mL (≈ 153 µM) | 15 mm | 100 µg/mL (≈ 307 µM) | 22 mm | 6.25 µg/mL (≈ 19.2 µM) | 20 mm | 6.25 µg/mL (≈ 19.2 µM) | 15 mm |  | 16 mm |
| O=C(N/N=C/c1ccccc1O)c1cc(Cl)c[nH]1 | 25 µg/mL (≈ 94.8 µM) | 14 mm | 100 µg/mL (≈ 379 µM) | 17 mm | 6.25 µg/mL (≈ 23.7 µM) | 20 mm | 6.25 µg/mL (≈ 23.7 µM) | 18 mm | inactive |  |
| O=C(/C=C/c1ccco1)c1cc(Cl)c(Cl)[nH]1 | 50 µg/mL (≈ 195 µM) | 17 mm | 25 µg/mL (≈ 97.6 µM) | 25 mm | 3.12 µg/mL (≈ 12.2 µM) | 21 mm | 1.56 µg/mL (≈ 6.09 µM) | 14 mm |  | 15 mm |
| O=C(N/N=C/c1ccccc1)c1cc(Cl)c[nH]1 | 25 µg/mL (≈ 101 µM) | 14 mm | 100 µg/mL (≈ 404 µM) | 17 mm | 12.5 µg/mL (≈ 50.5 µM) | 14 mm | 12.5 µg/mL (≈ 50.5 µM) | 20 mm | inactive |  |
| O=C(N/N=C/c1ccc(Cl)cc1)c1cc(Cl)c[nH]1 | 25 µg/mL (≈ 88.6 µM) | 15 mm | 100 µg/mL (≈ 354 µM) | 26 mm | 12.5 µg/mL (≈ 44.3 µM) | 16 mm | 3.12 µg/mL (≈ 11.1 µM) | 17 mm | inactive |  |
| O=C(N/N=C/c1ccccc1)c1cc(Cl)c(Cl)[nH]1 | 12.5 µg/mL (≈ 44.3 µM) | 18 mm | 50 µg/mL (≈ 177 µM) | 16 mm | 12.5 µg/mL (≈ 44.3 µM) | 11 mm | 3.12 µg/mL (≈ 11.1 µM) | 23 mm |  | 17 mm |
| O=C(N/N=C/c1ccc(Cl)cc1)c1cc(Cl)c(Cl)[nH]1 | 12.5 µg/mL (≈ 39.5 µM) | 16 mm | 25 µg/mL (≈ 79 µM) | 24 mm | 3.12 µg/mL (≈ 9.87 µM) | 22 mm | 1.56 µg/mL (≈ 4.93 µM) | 20 mm |  | 20 mm |
| O=C(/C=C/c1ccccc1O)c1cc(Cl)c[nH]1 | 50 µg/mL (≈ 202 µM) | 18 mm | 25 µg/mL (≈ 101 µM) | 16 mm | 25 µg/mL (≈ 101 µM) | 10 mm | 12.5 µg/mL (≈ 50.5 µM) | 15 mm | inactive |  |
| COc1ccc(/C=C/C(=O)c2cc(Cl)c(Cl)[nH]2)cc1OC | 50 µg/mL (≈ 153 µM) | 17 mm | 25 µg/mL (≈ 76.6 µM) | 24 mm | 6.25 µg/mL (≈ 19.2 µM) | 15 mm | 3.12 µg/mL (≈ 9.58 µM) | 18 mm |  | 18 mm |
| O=C(N/N=C/c1c(O)cccc1O)c1cc(Cl)c[nH]1 | 25 µg/mL (≈ 89.4 µM) | 14 mm | 50 µg/mL (≈ 179 µM) | 24 mm | 6.25 µg/mL (≈ 22.3 µM) | 21 mm | 3.12 µg/mL (≈ 11.2 µM) | 18 mm | inactive |  |
| COc1ccc(/C=N/NC(=O)c2cc(Cl)c(Cl)[nH]2)cc1 | 12.5 µg/mL (≈ 40 µM) | 20 mm | 25 µg/mL (≈ 80.1 µM) | 20 mm | 12.5 µg/mL (≈ 40 µM) | 19 mm | 6.25 µg/mL (≈ 20 µM) | 24 mm |  | 16 mm |
| O=C(N/N=C/c1ccccc1O)c1cc(Cl)c(Cl)[nH]1 | 12.5 µg/mL (≈ 41.9 µM) | 18 mm | 50 µg/mL (≈ 168 µM) | 22 mm | 3.12 µg/mL (≈ 10.5 µM) | 18 mm | 1.56 µg/mL (≈ 5.23 µM) | 16 mm |  | 19 mm |
| COc1ccc(OC)c(/C=N/NC(=O)c2cc(Cl)c(Cl)[nH]2)c1 | 12.5 µg/mL (≈ 36.5 µM) | 13 mm | 25 µg/mL (≈ 73.1 µM) | 24 mm | 3.12 µg/mL (≈ 9.13 µM) | 20 mm | 1.56 µg/mL (≈ 4.56 µM) | 24 mm |  | 18 mm |
| COc1ccc(OC)c(/C=C/C(=O)c2cc(Cl)c[nH]2)c1 | 50 µg/mL (≈ 171 µM) | 15 mm | 100 µg/mL (≈ 343 µM) | 19 mm | 12.5 µg/mL (≈ 42.8 µM) | 18 mm | 12.5 µg/mL (≈ 42.8 µM) | 16 mm | inactive |  |
| O=C(/C=C/c1ccco1)c1cc(Cl)c[nH]1 | 50 µg/mL (≈ 226 µM) | 17 mm | 25 µg/mL (≈ 113 µM) | 22 mm | 12.5 µg/mL (≈ 56.4 µM) | 20 mm | 12.5 µg/mL (≈ 56.4 µM) | 18 mm | inactive |  |
| O=C(/C=C/c1ccc(Cl)cc1)c1cc(Cl)c[nH]1 | 50 µg/mL (≈ 188 µM) | 16 mm | 100 µg/mL (≈ 376 µM) | 16 mm | 25 µg/mL (≈ 93.9 µM) | 12 mm | 12.5 µg/mL (≈ 47 µM) | 13 mm | inactive |  |
| C[C@@H]1[C@H](O)[C@@H](C)/C=C/C=C/C=C/C=C/C=C/C=C/C=C/[C@H](O[C@@H]2O[C@H](C)[C@@H](O)[C@H](N)[C@@H]2O)C[C@@H]2O[C@](O)(C[C@@H](O)C[C@@H](O)[C@H](O)CC[C@@H](O)C[C@@H](O)CC(=O)O[C@H]1C)C[C@H](O)[C@H]2C(=O)O [AMPHOTERICIN B] | 1.56 µg/mL (≈ 1.69 µM) |  |  |  |  |  |  | 25 mm |  |  |
